Source: paper PMC5548968 (Clinical cancer research : an official journal of the …, 2016)
pIC50: −log10 of the molar value.

Experiments:
phospho-ERK(T202/Y204) = test: NSG primary CLL xenograft model, pERK in CLL cells from spleen; type: in vivo, NSG mice; conditions: drinking water 0.3 or 0.16mg/mL, three weeks
Outline: (§1)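 Human CLL patient MNCs were Ficoll-isolated and viably frozen. They were transferred at 1 × 10^8 cells/mouse into busulfan-primed NSG mice. Drinking-water dosing (0.3 or 0.16mg/mL; 0.06mg/mL in select experiments) started day −1, with vehicle controls. After 3 weeks, splenocytes were sieved, ACK-lysed, fixed (4% paraformaldehyde), permeabilised (90% methanol) and stained for pPLCγ2(Y759), pERK(T202/Y204) or Ki-67 against isotype controls. Mice were averaged per patient and compared by paired t-test.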

ITK = target: T1, ITK (Homo sapiens, UniProt Q08881); test: DiscoverRx KINOMEscan competition binding assay, ITK; conditions: 1μM compound
T1 sequence (Q08881 1-620): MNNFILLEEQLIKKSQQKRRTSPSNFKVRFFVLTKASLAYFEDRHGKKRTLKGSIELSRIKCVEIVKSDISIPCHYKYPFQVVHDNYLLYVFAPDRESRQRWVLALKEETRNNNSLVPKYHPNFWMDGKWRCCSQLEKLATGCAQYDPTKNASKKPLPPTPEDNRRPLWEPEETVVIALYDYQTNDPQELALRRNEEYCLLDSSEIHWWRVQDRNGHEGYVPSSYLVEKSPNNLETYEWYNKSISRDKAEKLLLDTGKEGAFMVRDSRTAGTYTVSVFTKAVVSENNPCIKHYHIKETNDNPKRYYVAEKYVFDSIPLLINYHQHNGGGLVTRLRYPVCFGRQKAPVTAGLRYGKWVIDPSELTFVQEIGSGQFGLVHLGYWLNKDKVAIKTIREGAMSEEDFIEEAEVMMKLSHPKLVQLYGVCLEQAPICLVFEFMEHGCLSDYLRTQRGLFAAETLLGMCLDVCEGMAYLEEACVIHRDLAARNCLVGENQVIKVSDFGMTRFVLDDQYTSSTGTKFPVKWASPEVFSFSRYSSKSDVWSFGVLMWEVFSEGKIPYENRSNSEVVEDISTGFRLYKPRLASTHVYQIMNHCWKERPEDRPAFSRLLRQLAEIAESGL

phospho-PLCγ2(Y759) = test: NSG primary CLL xenograft model, pPLCγ2 in CLL cells from spleen; type: in vivo, NSG mice; conditions: drinking water 0.3 or 0.16mg/mL, three weeks
Outline: as §1

phospho-BTK(Y223) [1] = test: in vitro phospho-flow in CLL patient MNCs, phospho-BTK; type: cell-based, human; conditions: 1μM, one hour
phospho-S6(S235/236) [2] = type: in vivo, C57BL/6 mice; conditions: 0.16mg/mL drinking water, one or four weeks, ex vivo anti-IgM
Outline: (§2)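 C57BL/6 recipients received 1 × 10^7 Eμ-TCL1 leukemic cells. Drinking water with 0.16mg/mL test compound or vehicle began once blood CD5+/CD19+ cells reached ≥10%. After 1 or 4 weeks, splenocytes were stimulated ex vivo with anti-IgM. Cells were stained for B220, CD3, pPLCγ2(Y1217) (n=7/group) or pS6(S235/236) (n=14/group). Median fluorescence was read in B220+CD3− cells as % change versus vehicle, by normalised unpaired t-test.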

[3] = test system: BCR stimulation by anti-IgM (CD69) in CLL patient MNCs; type: cell-based, human; conditions: 1μM pretreatment 3 hours, anti-IgM 18 h
phospho-BTK(Y223) [4] = type: in vivo, C57BL/6 mice; conditions: 0.16mg/mL drinking water, one or four weeks, ex vivo anti-IgM
human CLL cells [5] = test: NSG primary CLL xenograft model, tumor burden in the spleen; type: in vivo, NSG mice; conditions: drinking water, three weeks
Outline: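 Spleen tumour burden in NSG mice engrafted with 1 × 10^8 primary CLL MNCs after busulfan priming. Mice got treated or vehicle drinking water from day −1 for 3 weeks. Homogenised, sieved, ACK-lysed splenocytes were surface-stained (CD45, CD19, CD3, CD5) and analysed by flow cytometry. Burden is the percentage of CLL cells among human CD45+ cells. Per-patient averages were compared by paired t-test.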

human CLL cells [6] = test: NSG primary CLL xenograft model, circulating CLL cell count per μL blood; type: in vivo, NSG mice; conditions: drinking water, three weeks, whole blood
Outline: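 Whole blood came from CLL-engrafted NSG mice after 3 weeks of treated or vehicle drinking water started at busulfan priming (day −1). Absolute human CLL cells (CD45+/CD19+/CD5+) per μL were counted by flow cytometry with counting beads. Values are averages of 2–5 mice per donor patient, compared by paired t-test.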

phospho-S6(S235/236) [7] = test: in vitro phospho-flow in CLL patient MNCs, phospho-S6; type: cell-based, human; conditions: 1μM, one hour
Outline: (§3)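 Primary CLL patient MNCs (n=5 patients) were treated in culture with or without 1μM test compound for 1 hour. Cells were fixed in 4% paraformaldehyde, permeabilised in 90% methanol and stained for phospho-PLCγ2(Y759), phospho-S6(S235/236) or phospho-p65(S529) with isotype controls. Flow cytometry gave the percent of CLL cells positive for each readout.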

[8] = test system: 395 wild-type human kinases; test: DiscoverRx KINOMEscan ATP site dependent competition binding assay, kinase panel; conditions: 1μM compound
BTK = conditions: read-out: IC50 BTK; as previously reported; cited from earlier work
human CLL cells [9] = test: NSG primary CLL xenograft model, CLL cell proliferation; type: in vivo, NSG mice; conditions: drinking water, three weeks, spleen
Outline: as §1

phospho-p65(S529) = test: in vitro phospho-flow in CLL patient MNCs, phospho-NF-κB p65; type: cell-based, human; conditions: 1μM, one hour
Outline: as §3

TEC = conditions: read-out: concentration inhibiting TEC; biochemical kinase assays; cited from earlier work
[10] = test system: BCR signaling (CD69 expression); type: in vivo, C57BL/6 mice; conditions: for effective dose (CD69 expression): oral gavage 0.1 to 30mg/kg, splenocytes 3 hours after dose, anti-IgM 18 h
Outline: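 Female C57BL/6 mice (5/group/dose) were gavaged with vehicle or test compound at 0.1–30mg/kg. Splenocytes were taken 3 hours later and stimulated with goat anti-mouse IgM at 10μg/mL for 18 hours (37°C, 5% CO2). After Fc blocking, cells were stained for CD19 and CD69, with 7-AAD to exclude dead cells. CD69 on >5,000 gated CD19+ cells per sample was measured by flow cytometry.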

phospho-PLCγ2(Y1217) = type: in vivo, C57BL/6 mice; conditions: 0.16mg/mL drinking water, one or four weeks, ex vivo anti-IgM
Outline: as §2

murine BTK = murine BTK (Mus musculus, UniProt P35991); test: BTK occupancy probe ELISA, TCL1 adoptive transfer model splenocytes; type: in vivo; conditions: 0.16mg/mL drinking water, one or four weeks
Sequence of murine BTK (P35991 whole entry): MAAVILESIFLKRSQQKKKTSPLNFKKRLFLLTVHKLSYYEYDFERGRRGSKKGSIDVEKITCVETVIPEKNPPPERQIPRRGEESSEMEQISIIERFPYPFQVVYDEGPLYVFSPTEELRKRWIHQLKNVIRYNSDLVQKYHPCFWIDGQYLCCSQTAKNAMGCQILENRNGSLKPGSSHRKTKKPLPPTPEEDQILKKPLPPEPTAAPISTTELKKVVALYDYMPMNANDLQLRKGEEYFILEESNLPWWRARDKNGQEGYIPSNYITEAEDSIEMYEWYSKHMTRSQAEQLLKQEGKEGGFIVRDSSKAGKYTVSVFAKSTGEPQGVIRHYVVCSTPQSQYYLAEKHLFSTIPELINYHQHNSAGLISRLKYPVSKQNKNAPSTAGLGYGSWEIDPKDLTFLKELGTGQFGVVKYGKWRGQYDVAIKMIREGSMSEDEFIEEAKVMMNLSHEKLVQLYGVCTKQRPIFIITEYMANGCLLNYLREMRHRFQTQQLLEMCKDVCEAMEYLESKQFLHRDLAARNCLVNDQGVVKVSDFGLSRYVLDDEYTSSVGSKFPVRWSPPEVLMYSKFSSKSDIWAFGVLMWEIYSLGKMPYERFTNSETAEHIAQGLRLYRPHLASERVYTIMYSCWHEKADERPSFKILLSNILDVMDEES

ERBB4 = conditions: read-out: concentration inhibiting ERBB4; biochemical kinase assays; cited from earlier work
[11] = test system: kinases containing a conserved cysteine residue that aligns with the Cys481 in BTK; conditions: cited from earlier work

Compound: CC#CC(=O)N1CCC[C@H]1c1nc(-c2ccc(C(=O)Nc3ccccn3)cc2)c2c(N)nccn12 [acalabrutinib, Acalabrutinib]
- median change in phosphorylation of ERK vs vehicle (phospho-ERK(T202/Y204)): −79%
- inhibition of ITK (ITK): not significantly inhibited
- median change in phosphorylation of PLCγ2 vs vehicle (phospho-PLCγ2(Y759)): −68%
- median change in MFI of pBTK (autophosphorylation site) (phospho-BTK(Y223) [1]): −15%
- median change in pS6 induction vs vehicle (phospho-S6(S235/236) [2]): −35%
- prevention of BCR stimulation by anti-IgM (CD69) [3]: significantly prevented BCR stimulation
- median change in auto-phosphorylation of BTK vs vehicle (phospho-BTK(Y223) [4]): −31%
- median change in human CLL cells in the murine spleen (tumor burden) vs vehicle (human CLL cells [5]): −33%
- median change in CLL cells per μL of blood vs vehicle (human CLL cells [6]): +0.76%
- median change in phosphorylation of S6 (phospho-S6(S235/236) [7]): −20%
- binding across kinase panel [8]: Minimal binding outside of BTK
- pIC50 (BTK): 8.29
- median change in Ki67 (CLL cell proliferation) vs vehicle (human CLL cells [9]): −50%
- median change in phosphorylation of NF-κB (p65) (phospho-p65(S529)): −26%
- effective dose (CD69 expression) [10]: 1.3 mg/kg
- inhibition of BCR signaling (CD69 expression) compared with ibrutinib ([10]; oral, 1mg/kg and 3mg/kg): significantly more than ibrutinib
- median change in phosphorylation of PLCγ2 vs vehicle (phospho-PLCγ2(Y1217)): −22%
- drug occupancy of murine BTK (murine BTK): ≥ 90%
- pIC50 (ERBB4): > 7.00

Compound: C=CC(=O)N1CCC[C@@H](n2nc(-c3ccc(Oc4ccccc4)cc3)c3c(N)ncnc32)C1 [ibrutinib, reference compound]
- pIC50 (BTK): 8.82
- IC50 values for all ten kinases with the conserved cysteine [11]: low nanomolar range
- effective dose (CD69 expression) [10]: 2.9 mg/kg
